Laboratory results from ChEMBL document CHEMBL4400539, “Discovery of a Novel Chemotype of Histone Lysine Methyltransferase EHMT1/2 (GLP/G9a) Inhibitors: Rational Design, Synthesis, Biological Evaluation, and Co-crystal Structure” (J Med Chem, 2019).
Active and inactive are the calls of the source. No cut-off for these calls is given here.

Key:
[1] = Apparent permeability of the compound after 24 hrs by BBB-PAMPA; format: ADME
[2] = molecular target: T1, Histone-lysine N-methyltransferase EHMT2 (Homo sapiens) (UniProt Q96KQ7)
T1 sequence (whole entry): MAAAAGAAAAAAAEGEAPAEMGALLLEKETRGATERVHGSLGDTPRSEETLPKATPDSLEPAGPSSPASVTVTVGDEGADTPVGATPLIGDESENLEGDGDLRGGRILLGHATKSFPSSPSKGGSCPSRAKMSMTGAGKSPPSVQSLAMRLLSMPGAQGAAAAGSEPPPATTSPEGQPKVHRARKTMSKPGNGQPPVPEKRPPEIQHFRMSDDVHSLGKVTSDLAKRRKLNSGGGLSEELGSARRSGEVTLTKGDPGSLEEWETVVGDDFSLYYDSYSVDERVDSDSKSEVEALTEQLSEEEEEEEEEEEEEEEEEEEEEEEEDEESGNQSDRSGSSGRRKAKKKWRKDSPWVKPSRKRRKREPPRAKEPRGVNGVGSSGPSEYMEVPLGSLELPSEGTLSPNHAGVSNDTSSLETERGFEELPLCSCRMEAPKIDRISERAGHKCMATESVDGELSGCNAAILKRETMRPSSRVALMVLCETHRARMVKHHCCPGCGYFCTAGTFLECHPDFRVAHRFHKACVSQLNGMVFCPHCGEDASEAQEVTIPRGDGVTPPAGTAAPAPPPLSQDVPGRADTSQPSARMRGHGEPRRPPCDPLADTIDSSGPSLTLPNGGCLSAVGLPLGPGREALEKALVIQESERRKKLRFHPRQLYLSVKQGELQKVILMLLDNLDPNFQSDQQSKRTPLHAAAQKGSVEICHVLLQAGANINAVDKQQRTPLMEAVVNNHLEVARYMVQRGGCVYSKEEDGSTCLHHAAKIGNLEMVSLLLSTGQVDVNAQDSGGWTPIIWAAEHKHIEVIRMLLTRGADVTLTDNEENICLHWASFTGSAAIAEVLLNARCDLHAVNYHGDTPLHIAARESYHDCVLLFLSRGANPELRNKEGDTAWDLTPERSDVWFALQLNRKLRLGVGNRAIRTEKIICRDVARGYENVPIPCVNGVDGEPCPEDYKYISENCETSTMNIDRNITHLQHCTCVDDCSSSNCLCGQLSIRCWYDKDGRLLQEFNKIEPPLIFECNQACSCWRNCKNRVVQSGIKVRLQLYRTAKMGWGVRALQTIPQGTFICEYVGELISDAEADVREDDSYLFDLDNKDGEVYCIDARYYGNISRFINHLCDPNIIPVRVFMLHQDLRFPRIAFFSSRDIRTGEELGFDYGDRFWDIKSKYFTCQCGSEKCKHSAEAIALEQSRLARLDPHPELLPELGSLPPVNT

[3] = tested on: MDA-MB-231; assay: Cytotoxicity against human MDA-MB-231 cells assessed as reduction in cell viability up to 5 uM after 72 hrs by MTT assay; format: cell-based; details: mda-mb-231, 72 h
In short: (§1)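 MCF-7, MDA-MB-231 and U-343 cells exposed 24, 48 and 72 h to 0.05, 0.5, 5 and 50 μM compound; viability by MTT reduction to formazan versus vehicle; mean ± SD of at least three independent experiments.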

[4] = tested on: MCF7; assay: Cytotoxicity against human MCF7 cells assessed as reduction in cell viability at 0.05 to 50 uM after 48 to 72 hrs by MTT assay; format: cell-based; details: mcf7, 50 µM; in short: as §1
[5] = molecular target: Protein arginine N-methyltransferase 3 (Homo sapiens) (UniProt O60678); assay: Inhibition of recombinant human PRMT3 at 10 to 25 uM using biotinylated-Histone H4 peptide (1 to 21 residues) as substrate preincubated for 30 mins followed by substrate addition and measured after 60 mins in presence of SAM by AlphaLISA assay relative to control
Chain of Protein arginine N-methyltransferase 3 (Homo sapiens) (O60678 2-531 limits assumed): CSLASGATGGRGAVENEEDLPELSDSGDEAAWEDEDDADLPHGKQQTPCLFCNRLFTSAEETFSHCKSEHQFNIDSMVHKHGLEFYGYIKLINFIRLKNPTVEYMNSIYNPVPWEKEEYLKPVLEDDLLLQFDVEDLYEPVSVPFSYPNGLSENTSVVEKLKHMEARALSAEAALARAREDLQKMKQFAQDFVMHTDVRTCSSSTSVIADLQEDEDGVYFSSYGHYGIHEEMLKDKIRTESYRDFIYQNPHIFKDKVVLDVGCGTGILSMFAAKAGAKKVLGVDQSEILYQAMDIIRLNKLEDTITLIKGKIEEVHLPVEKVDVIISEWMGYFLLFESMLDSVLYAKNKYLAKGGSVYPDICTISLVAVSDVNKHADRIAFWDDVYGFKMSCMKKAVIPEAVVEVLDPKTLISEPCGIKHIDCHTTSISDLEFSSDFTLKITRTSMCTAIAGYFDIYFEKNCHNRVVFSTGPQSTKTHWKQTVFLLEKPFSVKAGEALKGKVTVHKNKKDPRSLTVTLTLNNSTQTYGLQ
In short: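 Biotinylated H4(1–21) peptide plus SAM then added for 60 min: PRMT1 0.9 nM, peptide 100 nM, SAM 2 μM; PRMT3 23 nM, peptide 50 nM, SAM 10 μM. Anti-H4R3me AlphaLISA; 10 and 25 μM; three experiments, mean ± SD.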

[6] = Cytotoxicity against human U343MG cells assessed as reduction in cell viability up to 5 uM after 72 hrs by MTT assay; format: cell-based; in short: as §1
[7] = Apparent permeability of the compound after 24 hrs by PAMPA; format: ADME

- Papp [1]: 2.3 ×10⁻⁷ cm/s
- Ka [2]: 550
- inhibition [5]: inactive
- Papp [7]: 4.8 ×10⁻⁷ cm/s
Structure (SMILES): COc1cc2c(cc1OCCCN1CCCC1)N=C(C1CCCCC1)CN=C2NC1CCN(C(C)C)CC1
- Activity [3]: Non-Toxic
- Activity [4]: Toxic
- Activity [6]: Non-Toxic
